We go through five compounds from ChEMBL document CHEMBL2176984, “Target Selectivity of FimH Antagonists” (J Med Chem, 2012).

Data set [1] is described as follows: Displacement of biotinylated-TM PAA from Escherichia coli FimH expressed in Escherichia coli HM125 after 3 hrs by colorimetry.
Data set [2] concerns the target T1, CD209 antigen (Homo sapiens) (UniProt Q9NNX6).
T1 sequence (whole entry): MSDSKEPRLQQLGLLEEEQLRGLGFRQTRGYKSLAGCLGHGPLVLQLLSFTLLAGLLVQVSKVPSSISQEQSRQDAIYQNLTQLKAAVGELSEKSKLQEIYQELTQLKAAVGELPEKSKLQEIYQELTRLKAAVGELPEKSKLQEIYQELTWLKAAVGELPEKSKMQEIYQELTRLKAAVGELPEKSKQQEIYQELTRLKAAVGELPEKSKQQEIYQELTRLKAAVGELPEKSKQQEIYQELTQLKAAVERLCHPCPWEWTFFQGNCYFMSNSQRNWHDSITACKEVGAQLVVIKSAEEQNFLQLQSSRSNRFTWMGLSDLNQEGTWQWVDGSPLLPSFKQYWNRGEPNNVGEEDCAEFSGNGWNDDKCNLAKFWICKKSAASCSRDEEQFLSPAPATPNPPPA
Description: Displacement of biotinylated-TM PAA from human DC-SIGN at 1 mM after 3 hrs by colorimetry. The method, boiled down:
(§1)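 Proteins were coated overnight at 4 °C in 20 mM HEPES pH 7.4, 150 mM NaCl and 10 mM CaCl2, then blocked with 3% BSA for 2 h at 4 °C. FimH was a CRD-thrombin-6His construct expressed in E. coli HM125; DC-SIGN and DC-SIGNR were CRD-Fc chimeras made in stably transfected CHO-K1. Compound at 1 mM final was co-added with streptavidin-HRP-coupled TM-PAA, incubated 3 h at 25 °C and 350 rpm, then read by ABTS OD 415 nm. No-antagonist signal was set to 100% and no-polymer background to 0%.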

Data set [3] deals with Mannose-binding protein C (Homo sapiens) (UniProt P11226). Description: Displacement of biotinylated-TM PAA from human MBP at 1 mM after 3 hrs by colorimetry. In outline: as §1
Sequence of Mannose-binding protein C (Homo sapiens) (P11226 whole entry, the tested form may be a part): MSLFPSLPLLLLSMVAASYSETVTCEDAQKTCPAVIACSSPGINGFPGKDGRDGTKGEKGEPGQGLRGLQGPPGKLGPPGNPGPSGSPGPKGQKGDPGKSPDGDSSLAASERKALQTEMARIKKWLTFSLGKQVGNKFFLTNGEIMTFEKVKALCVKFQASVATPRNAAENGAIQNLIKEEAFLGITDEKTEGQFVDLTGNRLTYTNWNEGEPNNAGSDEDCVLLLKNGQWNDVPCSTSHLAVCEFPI
The target in data set [4] is T2, C-type lectin domain family 4 member C (Homo sapiens) (UniProt Q8WTT0).
T2 sequence (whole entry): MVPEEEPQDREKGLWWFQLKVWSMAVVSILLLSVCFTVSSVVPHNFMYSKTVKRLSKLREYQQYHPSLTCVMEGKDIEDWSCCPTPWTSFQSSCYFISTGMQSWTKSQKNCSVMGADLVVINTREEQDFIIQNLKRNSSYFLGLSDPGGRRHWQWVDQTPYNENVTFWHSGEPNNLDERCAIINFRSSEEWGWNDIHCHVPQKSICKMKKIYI
Description: Displacement of biotinylated-TM PAA from human DLEC at 1 mM after 3 hrs by colorimetry. In outline:
as §1

For data set [5], the target named is T3, C-type lectin domain family 6 member A (Homo sapiens) (UniProt Q6EIG7).
T3 sequence (whole entry): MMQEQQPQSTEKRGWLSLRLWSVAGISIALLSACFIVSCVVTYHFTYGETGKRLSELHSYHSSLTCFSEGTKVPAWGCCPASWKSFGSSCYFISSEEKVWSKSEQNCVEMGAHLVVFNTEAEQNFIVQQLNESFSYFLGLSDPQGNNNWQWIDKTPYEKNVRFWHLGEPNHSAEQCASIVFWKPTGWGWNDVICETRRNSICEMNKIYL
Description: Displacement of biotinylated-TM PAA from human Dectin-2 at 1 mM after 3 hrs by colorimetry. In outline: as §1

The target in data set [6] is T4, C-type lectin domain family 4 member M (Homo sapiens) (UniProt Q9H2X3).
T4 sequence (whole entry): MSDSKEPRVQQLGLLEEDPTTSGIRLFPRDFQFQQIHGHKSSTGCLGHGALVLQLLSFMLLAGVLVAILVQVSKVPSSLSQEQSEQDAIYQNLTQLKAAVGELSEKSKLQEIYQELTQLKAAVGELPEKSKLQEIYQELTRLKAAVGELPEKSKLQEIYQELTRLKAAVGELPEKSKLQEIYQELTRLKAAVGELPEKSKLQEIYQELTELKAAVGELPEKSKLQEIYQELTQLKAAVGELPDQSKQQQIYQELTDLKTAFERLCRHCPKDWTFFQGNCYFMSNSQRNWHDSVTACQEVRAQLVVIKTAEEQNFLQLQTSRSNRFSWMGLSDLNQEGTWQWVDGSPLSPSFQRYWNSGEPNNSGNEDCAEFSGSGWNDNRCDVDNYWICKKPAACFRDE
Description: Displacement of biotinylated-TM PAA from human DC-SIGNR at 1 mM after 3 hrs by colorimetry. The method, boiled down:
as §1

Data set [7] has as its target T5, Pulmonary surfactant-associated protein D (Homo sapiens) (UniProt P35247).
T5 sequence (whole entry): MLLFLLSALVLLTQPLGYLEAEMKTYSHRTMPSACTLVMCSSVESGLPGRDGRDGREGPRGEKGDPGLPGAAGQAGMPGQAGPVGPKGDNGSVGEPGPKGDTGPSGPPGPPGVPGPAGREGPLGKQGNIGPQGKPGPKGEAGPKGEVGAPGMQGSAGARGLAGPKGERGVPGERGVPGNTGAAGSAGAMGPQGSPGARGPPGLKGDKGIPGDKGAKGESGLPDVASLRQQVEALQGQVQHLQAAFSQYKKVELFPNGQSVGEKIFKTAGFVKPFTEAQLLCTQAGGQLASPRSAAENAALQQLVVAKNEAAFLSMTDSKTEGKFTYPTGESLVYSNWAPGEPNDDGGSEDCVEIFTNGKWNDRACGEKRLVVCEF
Description: Displacement of biotinylated-TM PAA from human SP-D at 1 mM after 3 hrs by colorimetry. In outline:
as §1

For data set [8], the system named is Escherichia coli. Description: Displacement of biotinylated-TM PAA from Escherichia coli FimH expressed in Escherichia coli HM125 at 1 mM after 3 hrs by colorimetry. In outline: as §1
Data set [9] is described as follows: Cmax in mouse. The settings on record: in vivo. Type of data set: ADME, organism-based.

Activity calls are given as the source filed them. The rule behind the calls is not given here.

Broadly, the IC50 is the concentration that gives 50% inhibition. High values mean weaker potency in that assay, low ones greater potency in that assay. The term inhibition denotes the drop in the measured response relative to a control, in per cent. In data set [1], `CN1CCN(c2c(Nc3ccc(O[C@H]4O[C@H](CO)[C@@H](O)[C@H](O)[C@@H]4O)c(Cl)c3)c(=O)c2=O)CC1` returned a concentration for half-maximal inhibition (IC50) of 0.031 µM. The inhibition entry in data set [2], in [3], in data set [4], in [5], in data set [6] and in data set [7] was “inactive” in each case. Further, in [8], the inhibition entry is “Active”.

By Cmax is commonly meant the maximum level reached in the sampled fluid or tissue. As for `O=C(O)c1ccc(-c2ccc(O[C@H]3O[C@H](CO)[C@@H](O)[C@H](O)[C@@H]3O)c(Cl)c2)cc1`, the inhibition result in data set [2], in [3], in data set [4], in [5], in [6] and in data set [7] was “inactive” in each case. Moreover, the Cmax in data set [9] was determined as 97 µM. The inhibition entry in data set [8] was “Active”.

`O=C(O)c1ccc(-c2ccc(O[C@H]3O[C@H](CO)[C@@H](O)[C@H](O)[C@@H]3O)cc2)cc1`: the IC50 in [1] worked out at 0.017 µM. Besides, the inhibition entry in data set [2], in [3], in data set [5], in [6] and in data set [7] was “inactive” each time. In data set [9], the concentration peaked (Cmax) at 80 µM. In data set [4], this compound registered an inhibition of 50%. Also, the inhibition result in data set [8] is “Active”.

In the case of `O=C(O)c1ccc2c(ccn2-c2ccc(O[C@H]3O[C@H](CO)[C@@H](O)[C@H](O)[C@@H]3O)c(Cl)c2)c1`, the IC50 in data set [1] was found to be 0.02 µM. The inhibition entry in data set [2], in data set [3], in data set [4], in data set [5], in data set [6] and in data set [7] was “inactive” in each case. The inhibition result in [8] is “Active”.

`CCCCCCCO[C@H]1O[C@H](CO)[C@@H](O)[C@H](O)[C@@H]1O` registered an IC50 in data set [1] of 0.065 µM. The inhibition result in [2], in data set [3], in data set [4], in data set [5], in [6] and in [7] was “inactive” in each case. In [9], the Cmax worked out at 144 µM. Besides, the inhibition entry in [8] was “Active”.
